Lung fibro prol: blocks proliferation of human lung fibroblasts | LL 47 human lung fibroblast viability, ATP luminescence; hits give low values | viability, % at 10 µM | actives 1.1% (n = 85,000);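 active means viability at or below 50% in the single dose screen; inactive means viability above 50%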;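 further: compound exposure lasted 72 h before the ATP readout; 100% = median luminescence of untreated cell-only wells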
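Material: human LL 47 lung fibroblast cells; quantity: 1,150 cells/well; medium: IMEM plus 15% FBS; doses: 0.1% DMSO in all compound wells; timing: overnight attachment after seeding, then 72 h compound exposure at 37 °C; detection: CellTiter-Glo luminescence; measure: % viability of median cell-only signal; controls: cell-only wells, no compound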
HCT116 bCat-KO: beta-catenin-lacking colon tumor cell growth suppression; HCT116 beta-catenin knockout viability, CellTiter-Glo, 60 h; hits give low values; viability, % at 10 µM; actives 1.5% (n = 140,000); AID 818;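 active means viability at or under a set limit, the compound median less 4 SD, cut at about 6% in these data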;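 further: 0% = Hyamine 1622 control at 20 µM and 100% = untreated cell control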
H69AR growth 86K: growth inhibitors of human H69AR lung tumor cells; H69AR lung tumor viability, ATP luminescence, 72 h; hits give low values; viability, % at 10 µM; actives 6% (n = 85,000); AID 598;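 active means viability at or below 40%; inactive means viability above 40%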;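 further: multidrug resistant small cell line overexpressing MRP-1 efflux transporter; 100% = mean luminescence of untreated control wells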
HUVEC prolif 384: blocks proliferation of human endothelial cells. HUVEC proliferation, CellTiter-Glo luminescence, 72 h; hits give low values. viability, % at 10 µM (by protocol). actives 1.1% (n = 86,000);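 active means viability at or below 30%; inactive means viability above 30%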;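 further: 100% = median luminescence of DMSO-only cell control wells on each plate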
PTEN del growth: growth suppressors of cells with PTEN tumor suppressor deletion. HCT116 PTEN-null viability, CellTiter-Glo, 60 h; hits give low values. viability, % at 10 µM. actives 1.2% (n = 140,000). AID 827;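 active means viability at or below a set limit, 4 SD under the median of all tested compounds, cut at about 3.7% in these data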;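 further: PTEN knockout HCT116 line with beta catenin targeted HCT116 as companion control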
* marks the source's active call; other numbers are inactive results; . = not tested or not shown. This is one part of a sample in which hits are shown more often than they occur.

SMILES	Lung fibro prol	HCT116 bCat-KO	H69AR growth 86K	HUVEC prolif 384	PTEN del growth
COc1ccc(C2NC(=O)NC3=C2CCc2ccccc23)cc1 (stereo not drawn)	84	37	24*	80	25
Cn1cc([N+](=O)[O-])c(C(=O)Nc2ccn(Cc3c(F)c(F)cc(F)c3F)n2)n1	.	3.0*	.	.	3.1*
CCCOc1ccccc1C1CC(=O)Nc2cc3c(cc21)OCCO3 (stereo not drawn)	.	17	.	.	17
COC(=O)c1sc(NC(=O)c2cnccn2)c(C(=O)OC)c1C	88	.	40*	77	.
Cc1cccc(NC(=O)c2cccnc2)c1	85	92	100	99	91
CCOC(=O)c1oc2ccccc2c1NC(=O)c1cccc(OC)c1OC	89	54	30*	63	45
CCOC(=O)c1cn(-c2nc(-c3ccc(Cl)c(Cl)c3)cs2)c2c(F)c(N3CCOCC3)c(F)cc2c1=O	.	1.7*	.	.	1.2*
O=c1[nH][nH]c(-c2ccccc2O)c1C(C[N+](=O)[O-])c1cccc(Cl)c1 (stereo not drawn)	.	5.9*	.	.	8
COc1ccc(C(C(=O)OC(C)CN(C)C)c2ccccc2)cc1 (stereo not drawn)	.	86	.	.	101
CC1CCN(CC(=O)N2CCCc3c2c(=O)oc2ccc(OCc4ccccc4)cc32)CC1	89	9	33*	74	17
COc1ccc(C(C[N+](=O)[O-])C2(c3ccc(OC)c(OC)c3)C(=O)c3ccccc3C2=O)cc1 (stereo not drawn)	.	2.5*	.	.	2.1*
CCOC(=O)CNC(=O)CNC(=O)c1ccc(OCC(C)C)cc1	82	91	54	89	97
Brc1ccc(OCc2nc(-c3ccccn3)n[nH]2)cc1	75	38	53	41	45
CC1=C/C(=N\OS(=O)(=O)c2ccccc2)C(C(C)C)=CC1=O	.	1.5*	.	.	1.5*
Cc1c(Br)cc(C(=O)OC2CCN(C)CC2)c(C)c1C	91	76	3.8*	78	83
O=C(CSc1nc2ccccc2c(=O)n1-c1ccc(F)cc1)Nc1cc(S(=O)(=O)N2CCOCC2)ccc1Cl	.	99	.	.	99
CC(C)(C)c1ccc(Cn2cnc(-c3ccc([N+](=O)[O-])cc3)c2)cc1	.	33	.	.	48
CCN1C(=O)/C(=c2/s/c(=C3\SC(C)=C(C)N3CC)c(=O)n2CC)N(c2ccccc2)C1=S	100	.	79	91	.
Cc1cccc(NN=C2c3ccccc3-c3ccccc32)c1	.	82	.	.	82
COc1ccc(-n2nnnc2SCC(=O)c2cccc(OC)c2)cc1	99	36	86	58	46
O=C(NNC(=O)C1CCN(S(=O)(=O)c2ccc(Cl)cc2)CC1)c1ccccc1	.	106	.	.	92
CC(C)(C)n1ncc2c(=O)n(CC(=O)NCc3ccccc3)cnc21	80	36	24*	58	32
COc1ccccc1C(=O)Nc1ccc(S(=O)(=O)N2CCc3ccccc32)cc1	107	83	95	107	79
CCOc1cccc(SCc2noc(C(=O)NCC3CCCO3)c2C(=O)O)c1 (stereo not drawn)	.	90	.	.	92
Cc1nc(NC(=O)/C=C/c2ccccc2)n[nH]1	.	78	.	.	86
SMILES	Lung fibro prol	HCT116 bCat-KO	H69AR growth 86K	HUVEC prolif 384	PTEN del growth
CCOC(=O)C1=C(c2ccccc2)Nc2ncnn2C1c1cc(OC)ccc1OC (stereo not drawn)	101	99	39*	100	90
CCOC(=O)c1ccc(N2Cc3ccccc3C2=N)cc1	.	93	.	.	98
COC(=O)c1[nH]c2ccc(Br)cc2c1NC(=O)C(C)N1CCN(C2CCCCC2)CC1 (stereo not drawn)	25*	9	15*	29*	3.2*
Cc1ccc(-n2nc(C)c(C3C(C#N)=C(N)OC4=C3C(=O)CC(C)(C)C4)c2Cl)cc1 (stereo not drawn)	80	.	24*	63	.
COc1ccc2nc(NC(=O)C(NS(=O)(=O)c3cccc4nsnc34)C(C)C)sc2c1 (stereo not drawn)	.	87	.	.	96
CCc1cccc2c1NC(=O)C21N2CCCC2C(C(=O)c2ccc3ccccc3c2)C12C(=O)Nc1ccccc12 (stereo not drawn)	.	9	.	.	6
Cc1ccc(S(=O)(=O)NCCN=C(CN2CCCC2)NS(=O)(=O)c2ccc(C)cc2)cc1	.	83	87	98	88
CCC(C)NC(=O)c1cc(Sc2nnc(C)s2)nc2ccccc12 (stereo not drawn)	.	96	.	.	87
COC(=O)C1=C(COc2ccc(C=O)cc2OC)NC(=O)NC1c1cc(C)ccc1C (stereo not drawn)	.	90	.	.	84
CCOc1ccc(NC(=O)c2oc3ccccc3c2NC(=O)C(C)C)cc1	86	.	87	88	.
O=C(Nc1nnc(-c2ccc3c(c2)CCCC3)o1)c1ccccc1	64	13	38*	23*	11
